# Measurements from different studies.
# Lines come from different studies, so protocols differ.
# Target: Acetylcholinesterase (ache, Electrophorus electricus, UniProt O42275)
# Effect on: enzyme activity
# Action: inhibitor
# Technique: Ellman
Compound,setting,IC50
O=C(NCC1CCN(Cc2ccccc2)CC1)c1cc2ccccc2o1,,30 µM
Cc1c(C(=O)[C@H]2[C@H](c3c[nH]c4ccc(Br)cc34)[C@H]3CCCN3[C@]23C(=O)Nc2ccccc23)cnn1-c1ccccc1,,> 100 µM
COc1cccc2cc(C(=O)NCCN3CCN(Cc4ccccc4)CC3)oc12,,4 µM
CCOc1ccc(C=NNC(=S)NCC(=O)c2ccc(-c3ccccc3)cc2)cc1,,460 µM
Cc1c(C(=O)[C@H]2[C@H](c3c[nH]c4ccc(Br)cc34)[C@H]3CSCN3[C@]23C(=O)Nc2ccc([N+](=O)[O-])cc23)cnn1-c1ccccc1,,24.1 µM
CC=C1[C@H]2C=C(C)C[C@]1(N)c1cc(OCCCC)c(=O)[nH]c1C2,,110 µM
C#CCNc1nc(NCCCC2CCN(Cc3ccccc3)CC2)c(C#N)cc1C#N,,0.0047 µM
CC(C)c1cc(C(C)C)c(S(=O)(=O)NNC(=O)C(=O)NNS(=O)(=O)c2c(C(C)C)cc(C(C)C)cc2C(C)C)c(C(C)C)c1,with preincubation,4.25 µM
CC=C1[C@H]2C=C(C)C[C@]1(N(C)C)c1ccc(=O)[nH]c1C2,,0.61 µM
Cc1c(C(=O)[C@H]2[C@H](c3c[nH]c4ccccc34)[C@H]3CSCN3[C@]23C(=O)Nc2ccccc23)cnn1-c1ccccc1,,57.1 µM
O=C(NCCN1CCN(Cc2ccccc2)CC1)c1cc2ccccc2o1,,18.5 µM
CC=C1[C@H]2C=C(C)C[C@]1(N)c1ccc(OC)nc1C2,,3.67 µM
Cc1c(C(=O)[C@H]2[C@H](c3cn(C)c4ccccc34)[C@H]3CCCN3[C@]23C(=O)Nc2cc(Cl)ccc23)cnn1-c1ccccc1,,> 100 µM
C#CCN(C)c1nc(NCCCCC2CCN(Cc3ccccc3)CC2)c(C#N)cc1C#N,,0.00074 µM
CC=C1[C@H]2C=C(C)C[C@]1(N)c1cc(I)c(=O)[nH]c1C2,,14.1 µM
COc1cc2c(cc1OC)CN(S(=O)(=O)CCc1cn(-c3cnc4ccccc4c3)nn1)CC2,,0.028 µM
CC1(C)O[C@H]2CC(=O)OC[C@]23[C@H]2CC[C@@]4(C)[C@H](c5ccoc5)OC(=O)[C@H]5O[C@]54[C@]2(C)C(=O)C[C@@H]13,,1060 µM
CC=C1[C@H]2C=C(C)C[C@]1(N)c1cc(C#N)c(=O)[nH]c1C2,,33.9 µM
Cc1c(C(=O)[C@H]2[C@H](c3c[nH]c4ccc(Br)cc34)CN(C)[C@]23C(=O)Nc2cc(Cl)ccc23)cnn1-c1ccccc1,,27.8 µM
O=C(CNC(=S)NN=Cc1ccc([N+](=O)[O-])cc1)c1ccc(Cl)cc1,,340 µM
CC=C1[C@H]2C=C(C)C[C@]1(N)c1cc(OC)c(=O)[nH]c1C2,,0.16 µM
